Source: ChEMBL document CHEMBL2390882, “Synthesis and biological evaluation of novel thiazolidinone derivatives as potential anti-inflammatory agents” (Eur J Med Chem, 2013)
Where “and” joins values, the source holds several entries; their conditions need not be identical. Equal values may be shown once. Calls of active or inactive are those of the source. The rule behind the calls is not given here.

Columns and labels:
RAW264.7 [1] = test: Antiinflammatory activity in mouse RAW264.7 cells assessed as inhibition of LPS-induced TNFalpha release at 10 uM incubated for 2 hrs prior to LPS challenge measured after 22 hrs by ELISA relative to LPS-treated control; assay type: functional
In short: (§1)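 RAW 264.7 macrophages in DMEM with 10% heat-inactivated FBS, plated at 4.0×10⁵/plate overnight. Pretreated 2 h with compound at 10 µM (curcumin 10 µM as reference), then LPS 0.5 µg/ml for 22 h. Medium cytokine measured by mouse ELISA kit and normalized to cell-lysate total protein. Expressed as % of LPS control, mean ±SEM of 4 independent experiments.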

RAW264.7 [2] = test: Antiinflammatory activity in mouse RAW264.7 cells assessed as inhibition of LPS-induced IL6 release at 10 uM incubated for 2 hrs prior to LPS challenge measured after 22 hrs by ELISA relative to LPS-treated control; assay type: functional; settings: for inhibition at 10 µM: Mus musculus, RAW264.7; in short: as §1
RAW264.7 [3] = test: Cytotoxicity against mouse RAW264.7 cells assessed as cell viability at 20 uM after 48 hrs by MTT assay; assay type: cell-based; settings: raw264.7, 48 h
In short: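 RAW264.7 cells seeded at 5000/well in 1640 medium with 5% heat-inactivated serum and grown 24 h before treatment. Compounds (DMSO stock) tested at 20 µM final for 48 h. MTT (5 mg/ml in 0.9% NaCl) added for 3 h, formazan dissolved in DMSO, absorbance read at 570 nm.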

RAW264.7 [4] = test: Antiinflammatory activity in mouse RAW264.7 cells assessed as inhibition of LPS-induced TNFalpha release incubated for 2 hrs prior to LPS challenge measured after 22 hrs by ELISA; assay type: functional, cell-based
In short: (§2)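 RAW 264.7 cells plated at 1.2×10⁶/plate overnight, pretreated 2 h at 0.3, 1.1, 3.3 and 10 µM, then stimulated with LPS 0.5 µg/ml for 22 h. Secreted cytokine quantified by ELISA and normalized to total cell protein, given as % of LPS control. IC50 derived from the concentration-response, 3-5 independent experiments.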

RAW264.7 [5] = test: Antiinflammatory activity in mouse RAW264.7 cells assessed as inhibition of LPS-induced IL6 release incubated for 2 hrs prior to LPS challenge measured after 22 hrs by ELISA; assay type: functional, cell-based; in short: as §2
Mus musculus [6] = test: Antiinflammatory activity in C57BL/6 mouse assessed as decrease in LPS-induced septic death at 15 mg/kg, ip administered 15 mins prior to LPS challenge measured every 1 day for 7 days relative to LPS-treated control; assay type: functional, organism-based; design: dose 15 mg/kg
In short: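 Male C57BL/6 mice, 18-22 g ([…]), acclimatized at least 7 days. Drug at 2 mg/mL in macrogol 15 hydroxystearate (5-10%) with or without MCT (0.5-2%), dosed i.p. 15 min before LPS (20 mg/kg i.v.). Vehicle controls received 10% solubilizer with 2% MCT. Survival recorded daily for 7 days, n=12 per group.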

Mus musculus [7] = test: Antiinflammatory activity in LPS-treated C57BL/6 mouse assessed as survival rate at 15 mg/kg, ip administered 15 mins measured every 1 day for 7 days relative to LPS-treated control; assay type: functional; settings: C57BL/6, ip, route intraperitoneal
In short: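 Male C57BL/6 mice (18-22 g, acclimatized ≥7 days) got LPS 20 mg/kg i.v. and drug 15 mg/kg i.p. either 15 min before or 15 min after. The drug was given at 2 mg/mL in macrogol 15 hydroxystearate (5-10% final), with or without MCT (0.5-2%), dissolved at 37 °C. Controls received vehicle. Survival was recorded daily for 7 days, with 12 mice per group.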

SMILES	inhibition (RAW264.7 [1])	inhibition (RAW264.7 [2])	Activity (RAW264.7 [3])	further results
CCOC(=O)C1=C(C)N=c2s/c(=C\c3cccc(OC)c3O)c(=O)n2C1c1ccccc1 (centres undefined)	Active	Active	Non-toxic	
COc1ccc(/C=c2\sc3nc4ccccc4n3c2=O)cc1O	Active	Active	Non-toxic	
CCOC(=O)C1=C(C)N=c2s/c(=C\c3cccc4ccccc34)c(=O)n2C1c1ccccc1 (centres undefined)	Active	Active	Non-toxic	
CCOC(=O)C1=C(C)N=c2s/c(=C\c3ccccc3Br)c(=O)n2C1c1ccccc1 (centres undefined)	Active	Active	Non-toxic	
COc1cc(/C=c2\sc3nc4ccccc4n3c2=O)ccc1O	Active	Active	Non-toxic	
COc1ccccc1/C=c1\sc2nc3ccccc3n2c1=O	Active	Active	Non-toxic	
O=c1/c(=C/c2ccc(N3CCOCC3)cc2)sc2ncnn12			Non-toxic	inhibition at 10 µM (RAW264.7 [1]): > 50%; inhibition at 10 µM (RAW264.7 [2]): > 50%
O=c1/c(=C/c2c[nH]c3ccccc23)sc2nc3ccccc3n12	Active		Non-toxic	inhibition at 10 µM (RAW264.7 [2]): > 50%
CCOC(=O)C1=C(C)N=c2s/c(=C\c3cccn3C)c(=O)n2C1c1ccccc1 (centres undefined)			Non-toxic	inhibition at 10 µM (RAW264.7 [1]): 60%; IC50 (RAW264.7 [4]): > 10 µM; IC50 (RAW264.7 [5]): 6.39 µM; inhibition (INH) (RAW264.7 [2]): 50% and 87%
Cc1ccc(/C=c2\sc3ncnn3c2=O)s1	Active	Active	Non-toxic	
O=c1/c(=C/c2cccc(Cl)c2Cl)sc2nc3ccccc3n12	Active	Active	Non-toxic	
CCOC(=O)C1=C(C)N=c2s/c(=C\c3ccc(N4CCOCC4)cc3)c(=O)n2C1c1ccccc1 (centres undefined)			Non-toxic	inhibition at 10 µM (RAW264.7 [1]): 62%; IC50 (RAW264.7 [4]): 4.17 µM; inhibition (RAW264.7 [4]): Dose-dependent effect; IC50 (RAW264.7 [5]): 0.83 µM; inhibition (RAW264.7 [5]): Dose-dependent effect; Activity (Mus musculus [6]): inactive; survival at 15 mg/kg (Mus musculus [7]): 70%; inhibition at 10 µM (RAW264.7 [2]): 92%
CCOc1ccc(Br)cc1/C=c1\sc2nc3ccccc3n2c1=O	Active	Active	Non-toxic	
O=c1/c(=C/c2ccc3ccccc3c2)sc2nc3ccccc3n12	Active	Active	Non-toxic	
Cn1cccc1/C=c1\sc2n(c1=O)CCN=2			Non-toxic	inhibition at 10 µM (RAW264.7 [1]): > 50%; inhibition at 10 µM (RAW264.7 [2]): > 50%
O=c1/c(=C/c2ccccc2Cl)sc2n1CCN=2	Active	Active	Non-toxic	

SMILES	inhibition (RAW264.7 [1])	inhibition (RAW264.7 [2])	Activity (RAW264.7 [3])	further results
COc1cccc(/C=c2\sc3ncnn3c2=O)c1OC	Active	Active	Non-toxic	
O=c1/c(=C/c2cccs2)sc2nc3ccccc3n12	Active	Active	Non-toxic	
O=c1/c(=C/c2ccccc2Br)sc2ncnn12			Non-toxic	inhibition at 10 µM (RAW264.7 [1]): > 50%; inhibition at 10 µM (RAW264.7 [2]): > 50%
Cc1ccc(/C=c2\sc3n(c2=O)CCN=3)s1		Active	Non-toxic	inhibition at 10 µM (RAW264.7 [1]): > 50%
O=c1/c(=C/c2ccccc2[N+](=O)[O-])sc2nc3ccccc3n12	Active	Active	Non-toxic	
O=c1/c(=C/c2c[nH]c3ccccc23)sc2ncnn12	Active		Non-toxic	inhibition at 10 µM (RAW264.7 [2]): > 50%
O=c1/c(=C/c2ccccc2Cl)sc2nc3ccccc3n12	Active	Active	Non-toxic	
O=c1/c(=C/c2ccc(N3CCOCC3)cc2)sc2nc3ccccc3n12	Active	Active	Non-toxic	
CCOC(=O)C1=C(C)N=c2s/c(=C\c3ccc(C)cc3C)c(=O)n2C1c1ccccc1 (centres undefined)	Active	Active	Non-toxic	
CCOC(=O)C1=C(C)N=c2s/c(=C\c3ccc(C)s3)c(=O)n2C1c1ccccc1 (centres undefined)	Active		Non-toxic	inhibition at 10 µM (RAW264.7 [2]): > 50%
CCOC(=O)C1=C(C)N=c2s/c(=C\c3ccccc3F)c(=O)n2C1c1ccccc1 (centres undefined)	Active	Active	Non-toxic	
O=c1/c(=C/c2ccccc2Br)sc2nc3ccccc3n12	Active	Active	Non-toxic	
Cc1ccc(/C=c2\sc3nc4ccccc4n3c2=O)c(C)c1	Active	Active	Non-toxic	
O=c1/c(=C/c2ccccc2F)sc2nc3ccccc3n12	Active	Active	Non-toxic	
O=c1/c(=C/c2ccc(N3CCOCC3)cc2)sc2n1CCN=2	Active		Non-toxic	inhibition at 10 µM (RAW264.7 [2]): > 50%
Cc1ccc(/C=c2\sc3nc4ccccc4n3c2=O)s1	Active	Active	Non-toxic	
